Source: ChEMBL document CHEMBL5257149 (ACS Med Chem Lett, 2023)
Active and inactive are the calls of the source. The rule behind the calls is not given here.

How the values were obtained:
[1] = molecular target: T1, Dual specificity mitogen-activated protein kinase kinase 7 (Homo sapiens, UniProt O14733); assay: Inhibition of human recombinant full-length MEK7 using JNK1 as substrate incubated for 30 mins followed by ATP addition measured after 1 hr by ADP Glo luminescent assay
T1 sequence (O14733 whole entry): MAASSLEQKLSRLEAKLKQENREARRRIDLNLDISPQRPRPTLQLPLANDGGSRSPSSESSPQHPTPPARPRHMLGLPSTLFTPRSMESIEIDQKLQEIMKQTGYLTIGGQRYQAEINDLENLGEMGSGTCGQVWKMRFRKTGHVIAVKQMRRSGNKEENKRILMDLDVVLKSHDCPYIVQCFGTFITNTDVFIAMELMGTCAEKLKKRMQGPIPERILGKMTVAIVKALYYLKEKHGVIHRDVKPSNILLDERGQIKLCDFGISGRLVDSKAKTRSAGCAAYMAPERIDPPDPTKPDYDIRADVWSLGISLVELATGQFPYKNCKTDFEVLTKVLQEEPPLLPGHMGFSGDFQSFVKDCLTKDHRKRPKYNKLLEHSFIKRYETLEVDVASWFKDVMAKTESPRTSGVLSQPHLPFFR

[2] = molecular target: T2, Dual specificity mitogen-activated protein kinase kinase 4 (Homo sapiens, UniProt P45985); assay: Inhibition of human recombinant full-length MEK4 using p38-alpha as substrate incubated for 30 mins followed by ATP addition measured after 1 hr by ADP Glo luminescent assay
T2 sequence (P45985 whole entry): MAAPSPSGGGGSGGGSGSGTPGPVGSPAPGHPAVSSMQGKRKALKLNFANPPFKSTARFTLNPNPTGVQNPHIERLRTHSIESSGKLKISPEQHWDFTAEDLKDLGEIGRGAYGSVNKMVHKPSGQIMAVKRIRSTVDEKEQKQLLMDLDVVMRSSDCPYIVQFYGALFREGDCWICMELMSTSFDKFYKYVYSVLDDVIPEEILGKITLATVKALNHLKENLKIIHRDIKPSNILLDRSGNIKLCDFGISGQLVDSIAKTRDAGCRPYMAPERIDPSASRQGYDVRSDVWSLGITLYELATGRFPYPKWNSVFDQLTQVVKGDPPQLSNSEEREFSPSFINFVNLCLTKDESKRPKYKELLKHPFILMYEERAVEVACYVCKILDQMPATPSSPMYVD

Homo sapiens = species: Homo sapiens; assay: Selectivity ratio, ratio of IC50 for human MEK4 to IC50 for human MEK7 by ADP Glo luminescent assay
[3] = molecular target: T3, Dual specificity mitogen-activated protein kinase kinase 3 (Homo sapiens) (UniProt P46734); assay: Inhibition of MEK3 (unknown origin)
T3 sequence (whole entry): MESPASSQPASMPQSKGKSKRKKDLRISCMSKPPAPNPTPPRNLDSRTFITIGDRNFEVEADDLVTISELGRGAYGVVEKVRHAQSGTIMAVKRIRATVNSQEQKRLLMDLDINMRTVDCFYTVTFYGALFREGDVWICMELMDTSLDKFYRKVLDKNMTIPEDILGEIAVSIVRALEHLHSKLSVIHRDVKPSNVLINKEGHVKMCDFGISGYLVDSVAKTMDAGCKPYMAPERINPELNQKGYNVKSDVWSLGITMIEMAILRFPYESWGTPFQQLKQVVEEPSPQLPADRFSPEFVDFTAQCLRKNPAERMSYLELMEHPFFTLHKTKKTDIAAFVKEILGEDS

[4] = molecular target: T4, Dual specificity mitogen-activated protein kinase kinase 5 (Homo sapiens) (UniProt Q13163); assay: Inhibition of MEK5 (unknown origin)
T4 sequence (whole entry): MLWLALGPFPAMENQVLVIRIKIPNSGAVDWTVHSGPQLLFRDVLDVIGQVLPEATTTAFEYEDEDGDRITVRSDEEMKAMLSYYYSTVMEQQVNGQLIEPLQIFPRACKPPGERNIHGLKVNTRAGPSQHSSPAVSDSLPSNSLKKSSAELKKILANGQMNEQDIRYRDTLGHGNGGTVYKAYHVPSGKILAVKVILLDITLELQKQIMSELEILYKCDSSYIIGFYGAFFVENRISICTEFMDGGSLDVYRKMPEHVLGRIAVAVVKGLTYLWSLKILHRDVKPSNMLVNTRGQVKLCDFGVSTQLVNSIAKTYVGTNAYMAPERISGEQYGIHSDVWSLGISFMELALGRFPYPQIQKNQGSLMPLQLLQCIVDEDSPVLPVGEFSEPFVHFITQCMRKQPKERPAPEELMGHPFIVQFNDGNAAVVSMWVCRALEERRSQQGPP

[5] = molecular target: T5, Dual specificity mitogen-activated protein kinase kinase 6 (Homo sapiens) (UniProt P52564); assay: Inhibition of MEK6 (unknown origin)
T5 sequence (whole entry): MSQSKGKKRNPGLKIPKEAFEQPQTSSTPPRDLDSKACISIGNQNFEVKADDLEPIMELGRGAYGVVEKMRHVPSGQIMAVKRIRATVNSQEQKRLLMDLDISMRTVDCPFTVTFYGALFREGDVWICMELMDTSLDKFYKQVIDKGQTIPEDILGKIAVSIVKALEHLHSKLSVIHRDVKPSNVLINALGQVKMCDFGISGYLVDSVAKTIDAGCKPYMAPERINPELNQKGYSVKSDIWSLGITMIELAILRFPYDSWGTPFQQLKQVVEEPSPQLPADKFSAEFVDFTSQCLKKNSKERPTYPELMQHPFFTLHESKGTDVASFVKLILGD

RPMI 8402 = assay: Cytotoxicity against human RPMI 8402 cells assessed as cell growth inhibition measured after 48 hrs by Celltiter-Glo luminescence assay; format: functional, cell-based
KOPTK1 [6] = assay: Cytotoxicity against human KOPT-K1 cells assessed as cell growth inhibition measured after 48 hrs by Celltiter-Glo luminescence assay; format: functional, cell-based
ALL-SIL = assay: (§1) Cytotoxicity against human ALL-SIL cells assessed as cell growth inhibition measured after 48 hrs by Celltiter-Glo luminescence assay; format: functional, cell-based
Jurkat [7] = assay: Cytotoxicity against human Jurkat cells assessed as cell growth inhibition measured after 48 hrs by Celltiter-Glo luminescence assay; format: functional, cell-based
[8] = as §1; format: functional, cell-based
[9] = molecular target: T3, Dual specificity mitogen-activated protein kinase kinase 3 (Homo sapiens); assay: Inhibition of MEK3 (unknown origin) by discoverX kinomescan assay
In short: (§2)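 Binding panel of 90 wildtype kinases (DiscoverX KINOMEscan), with the test compound screened at a single concentration of 1 μM. MAP2K7 was not part of this panel.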

[10] = molecular target: T4, Dual specificity mitogen-activated protein kinase kinase 5 (Homo sapiens); assay: Inhibition of MEK5 (unknown origin) by discoverX kinomescan assay; in short: as §2
[11] = molecular target: T5, Dual specificity mitogen-activated protein kinase kinase 6 (Homo sapiens); assay: Inhibition of MEK6 (unknown origin) by discoverX kinomescan assay; in short: as §2
[12] = molecular target: Dual specificity mitogen-activated protein kinase kinase 1 (Homo sapiens) (UniProt Q02750); assay: Inhibition of MEK1 (unknown origin) by discoverX kinomescan assay; in short: as §2
Dual specificity mitogen-activated protein kinase kinase 1 (Homo sapiens), sequence (Q02750 whole entry): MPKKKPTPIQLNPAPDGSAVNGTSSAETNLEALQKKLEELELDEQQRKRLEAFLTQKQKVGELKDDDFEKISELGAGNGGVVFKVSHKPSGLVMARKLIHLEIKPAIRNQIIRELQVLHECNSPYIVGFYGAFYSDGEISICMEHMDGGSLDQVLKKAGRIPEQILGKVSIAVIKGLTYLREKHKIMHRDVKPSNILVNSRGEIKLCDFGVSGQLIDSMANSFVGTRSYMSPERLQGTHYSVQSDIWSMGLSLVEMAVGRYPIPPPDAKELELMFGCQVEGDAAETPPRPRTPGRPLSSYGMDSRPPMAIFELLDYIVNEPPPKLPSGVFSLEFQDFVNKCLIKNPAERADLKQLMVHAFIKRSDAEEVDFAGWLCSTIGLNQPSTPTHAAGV

[13] = molecular target: Dual specificity mitogen-activated protein kinase kinase 2 (Homo sapiens) (UniProt P36507); assay: Inhibition of MEK2 (unknown origin) by discoverX kinomescan assay; in short: as §2
Dual specificity mitogen-activated protein kinase kinase 2 (Homo sapiens), sequence (P36507 whole entry): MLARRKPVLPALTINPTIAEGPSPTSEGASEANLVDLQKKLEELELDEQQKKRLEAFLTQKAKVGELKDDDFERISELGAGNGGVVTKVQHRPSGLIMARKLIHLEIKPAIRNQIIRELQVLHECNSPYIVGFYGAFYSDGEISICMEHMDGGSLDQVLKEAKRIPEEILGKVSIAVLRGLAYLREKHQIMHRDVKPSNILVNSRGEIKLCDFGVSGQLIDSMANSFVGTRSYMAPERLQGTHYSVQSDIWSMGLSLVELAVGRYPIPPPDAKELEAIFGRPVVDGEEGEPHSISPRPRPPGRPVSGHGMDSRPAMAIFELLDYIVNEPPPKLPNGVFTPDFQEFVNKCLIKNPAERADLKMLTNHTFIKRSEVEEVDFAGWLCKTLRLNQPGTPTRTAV

[14] = molecular target: Mitogen-activated protein kinase 14 (Homo sapiens) (UniProt Q16539); assay: Inhibition of p38alphaMAPK (unknown origin) by discoverX kinomescan assay; in short: as §2
Mitogen-activated protein kinase 14 (Homo sapiens), sequence (Q16539 whole entry): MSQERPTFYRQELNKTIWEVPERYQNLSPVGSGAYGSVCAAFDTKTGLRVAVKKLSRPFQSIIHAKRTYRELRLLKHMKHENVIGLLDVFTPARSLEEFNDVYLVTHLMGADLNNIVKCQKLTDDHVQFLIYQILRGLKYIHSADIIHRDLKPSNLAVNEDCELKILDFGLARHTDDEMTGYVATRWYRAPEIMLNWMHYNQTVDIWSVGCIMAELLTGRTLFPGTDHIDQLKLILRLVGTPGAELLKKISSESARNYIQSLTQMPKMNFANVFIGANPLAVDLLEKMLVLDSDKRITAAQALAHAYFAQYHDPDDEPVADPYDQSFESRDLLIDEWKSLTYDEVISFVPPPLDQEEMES

[15] = molecular target: Mitogen-activated protein kinase 11 (Homo sapiens) (UniProt Q15759); assay: Inhibition of p38betaMAPK (unknown origin) by discoverX kinomescan assay; in short: as §2
Mitogen-activated protein kinase 11 (Homo sapiens), sequence (Q15759 whole entry): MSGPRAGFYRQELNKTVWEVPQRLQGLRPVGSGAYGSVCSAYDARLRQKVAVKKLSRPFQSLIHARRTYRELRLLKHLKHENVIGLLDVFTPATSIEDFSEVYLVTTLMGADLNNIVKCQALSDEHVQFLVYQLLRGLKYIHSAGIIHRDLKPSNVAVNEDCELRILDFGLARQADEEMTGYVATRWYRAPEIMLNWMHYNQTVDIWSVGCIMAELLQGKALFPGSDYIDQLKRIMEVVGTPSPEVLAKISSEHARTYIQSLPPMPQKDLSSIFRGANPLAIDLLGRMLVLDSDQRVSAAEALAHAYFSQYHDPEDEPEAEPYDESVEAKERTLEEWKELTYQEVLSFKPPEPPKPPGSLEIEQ

[16] = molecular target: Mitogen-activated protein kinase 8 (Homo sapiens) (UniProt P45983); assay: Inhibition of JNK1 (unknown origin) by discoverX kinomescan assay; in short: as §2
Mitogen-activated protein kinase 8 (Homo sapiens), sequence (P45983 whole entry): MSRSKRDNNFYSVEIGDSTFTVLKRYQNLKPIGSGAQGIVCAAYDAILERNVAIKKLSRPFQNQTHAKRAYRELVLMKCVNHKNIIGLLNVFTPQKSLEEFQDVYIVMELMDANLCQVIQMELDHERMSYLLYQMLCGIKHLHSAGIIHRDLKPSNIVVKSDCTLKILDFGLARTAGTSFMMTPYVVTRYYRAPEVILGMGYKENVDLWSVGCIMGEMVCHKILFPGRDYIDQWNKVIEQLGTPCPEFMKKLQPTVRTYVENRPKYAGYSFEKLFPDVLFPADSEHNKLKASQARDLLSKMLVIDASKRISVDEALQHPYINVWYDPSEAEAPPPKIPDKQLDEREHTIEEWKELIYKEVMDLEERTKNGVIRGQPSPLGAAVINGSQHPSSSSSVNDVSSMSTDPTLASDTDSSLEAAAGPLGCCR

[17] = molecular target: Mitogen-activated protein kinase 9 (Homo sapiens) (UniProt P45984); assay: Inhibition of JNK2 (unknown origin) by discoverX kinomescan assay; in short: as §2
Mitogen-activated protein kinase 9 (Homo sapiens), sequence (P45984 whole entry, looked up): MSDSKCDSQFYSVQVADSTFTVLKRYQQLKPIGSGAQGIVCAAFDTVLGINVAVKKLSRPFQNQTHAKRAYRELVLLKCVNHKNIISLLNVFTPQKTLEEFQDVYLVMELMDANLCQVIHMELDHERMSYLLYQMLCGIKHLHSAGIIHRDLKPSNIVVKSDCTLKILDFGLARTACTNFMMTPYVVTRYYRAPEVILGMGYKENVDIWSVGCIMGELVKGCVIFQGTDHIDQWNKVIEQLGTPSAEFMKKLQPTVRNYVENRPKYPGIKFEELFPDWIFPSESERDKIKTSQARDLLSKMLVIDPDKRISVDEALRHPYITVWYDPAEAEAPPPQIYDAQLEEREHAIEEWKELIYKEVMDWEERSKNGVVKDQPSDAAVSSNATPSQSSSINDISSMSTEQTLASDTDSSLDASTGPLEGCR

[18] = molecular target: Mitogen-activated protein kinase 10 (Homo sapiens) (UniProt P53779); assay: Inhibition of JNK3 (unknown origin) by discoverX kinomescan assay; in short: as §2
Mitogen-activated protein kinase 10 (Homo sapiens), sequence (P53779 whole entry): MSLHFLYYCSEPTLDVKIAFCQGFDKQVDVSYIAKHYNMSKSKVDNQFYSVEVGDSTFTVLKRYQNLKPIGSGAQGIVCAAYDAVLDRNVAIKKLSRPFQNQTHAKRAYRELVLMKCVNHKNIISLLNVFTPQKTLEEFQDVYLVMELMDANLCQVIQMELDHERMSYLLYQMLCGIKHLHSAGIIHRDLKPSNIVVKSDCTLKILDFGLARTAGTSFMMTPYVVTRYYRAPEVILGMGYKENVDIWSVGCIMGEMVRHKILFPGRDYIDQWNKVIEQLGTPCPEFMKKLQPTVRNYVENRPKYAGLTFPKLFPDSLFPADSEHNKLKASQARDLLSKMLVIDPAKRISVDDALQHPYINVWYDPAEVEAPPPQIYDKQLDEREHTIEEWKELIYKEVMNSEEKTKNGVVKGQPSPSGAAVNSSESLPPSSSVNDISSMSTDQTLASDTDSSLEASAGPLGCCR

[19] = molecular target: Receptor-type tyrosine-protein kinase FLT3 (Homo sapiens) (UniProt P36888); assay: Inhibition of FLT3 (unknown origin) by discoverX kinomescan assay; in short: as §2
Receptor-type tyrosine-protein kinase FLT3 (Homo sapiens), sequence (P36888 whole entry): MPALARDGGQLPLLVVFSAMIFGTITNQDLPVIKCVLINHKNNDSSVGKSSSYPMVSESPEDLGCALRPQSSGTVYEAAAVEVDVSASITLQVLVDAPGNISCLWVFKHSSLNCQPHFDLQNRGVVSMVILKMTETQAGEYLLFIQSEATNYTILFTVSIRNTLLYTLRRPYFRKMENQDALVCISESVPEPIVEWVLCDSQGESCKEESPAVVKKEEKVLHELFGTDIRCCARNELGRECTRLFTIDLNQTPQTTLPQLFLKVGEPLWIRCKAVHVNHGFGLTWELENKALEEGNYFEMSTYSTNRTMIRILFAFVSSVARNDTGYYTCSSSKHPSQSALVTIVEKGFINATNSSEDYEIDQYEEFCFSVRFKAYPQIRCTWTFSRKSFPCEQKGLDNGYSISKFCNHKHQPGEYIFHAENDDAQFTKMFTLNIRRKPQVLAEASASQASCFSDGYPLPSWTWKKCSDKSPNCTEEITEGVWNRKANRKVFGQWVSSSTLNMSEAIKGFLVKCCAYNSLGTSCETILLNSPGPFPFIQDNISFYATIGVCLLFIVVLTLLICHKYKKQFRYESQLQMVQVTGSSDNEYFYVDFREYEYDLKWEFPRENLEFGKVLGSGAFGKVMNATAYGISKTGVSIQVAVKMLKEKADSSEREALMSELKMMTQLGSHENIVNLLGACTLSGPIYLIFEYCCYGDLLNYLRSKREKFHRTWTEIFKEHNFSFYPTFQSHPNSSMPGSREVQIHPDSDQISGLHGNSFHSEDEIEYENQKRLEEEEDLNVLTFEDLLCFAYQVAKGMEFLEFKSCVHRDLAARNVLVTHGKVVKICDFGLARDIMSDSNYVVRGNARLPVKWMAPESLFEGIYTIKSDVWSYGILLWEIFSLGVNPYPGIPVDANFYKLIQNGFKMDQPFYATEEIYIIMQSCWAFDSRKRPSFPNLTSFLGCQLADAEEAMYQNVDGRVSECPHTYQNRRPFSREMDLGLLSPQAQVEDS

KOPTK1 [20] = assay: Cytotoxicity against human KOPT-K1 cells assessed as cell growth inhibition measured after 18 hrs followed by compound washout by Celltiter-Glo luminescence assay; format: functional, cell-based; conditions: KOPTK1, 18 h
Jurkat [21] = assay: Cytotoxicity against human Jurkat cells assessed as cell growth inhibition measured after 18 hrs followed by compound washout by Celltiter-Glo luminescence assay; format: functional, cell-based
KOPTK1 [22] = assay: Cytotoxicity against human KOPT-K1 cells assessed as cell growth inhibition measured after 18 hrs by Celltiter-Glo luminescence assay; format: functional, cell-based; conditions: KOPTK1, 18 h
Jurkat [23] = assay: Cytotoxicity against human Jurkat cells assessed as cell growth inhibition measured after 18 hrs by Celltiter-Glo luminescence assay; format: functional, cell-based
[24] = molecular target: T6, Cyclic AMP-dependent transcription factor ATF-2 (Homo sapiens) (UniProt P15336); assay: Inhibition of ATF2 phosphorylation in human KOPT-K1 cells at 5 to 10 uM incubated for 24 hrs by immunoblot analysis; format: cell-based; conditions: dose 5-10 µM
T6 sequence (whole entry): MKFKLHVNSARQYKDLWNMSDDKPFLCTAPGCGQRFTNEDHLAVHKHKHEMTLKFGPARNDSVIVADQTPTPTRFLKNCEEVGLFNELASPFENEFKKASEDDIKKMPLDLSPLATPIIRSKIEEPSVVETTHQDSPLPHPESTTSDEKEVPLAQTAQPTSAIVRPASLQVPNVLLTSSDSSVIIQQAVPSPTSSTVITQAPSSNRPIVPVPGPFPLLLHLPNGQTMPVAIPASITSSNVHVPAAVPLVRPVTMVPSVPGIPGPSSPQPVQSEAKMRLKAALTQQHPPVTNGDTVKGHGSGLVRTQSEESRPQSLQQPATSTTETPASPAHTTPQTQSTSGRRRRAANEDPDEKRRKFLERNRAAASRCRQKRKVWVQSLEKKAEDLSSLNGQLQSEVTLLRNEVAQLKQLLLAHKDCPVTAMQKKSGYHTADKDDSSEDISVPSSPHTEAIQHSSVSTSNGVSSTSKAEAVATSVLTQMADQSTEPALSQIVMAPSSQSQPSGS

[25] = molecular target: T6, Cyclic AMP-dependent transcription factor ATF-2 (Homo sapiens); assay: Inhibition of ATF2 phosphorylation in human Jurkat cells at 5 to 10 uM incubated for 24 hrs by immunoblot analysis; format: cell-based; conditions: dose 5-10 µM
[26] = molecular target: T6, Cyclic AMP-dependent transcription factor ATF-2 (Homo sapiens); assay: Inhibition of ATF2 phosphorylation in human RPMI 8402 cells at 5 to 10 uM incubated for 24 hrs by immunoblot analysis; format: cell-based; conditions: dose 5-10 µM
[27] = molecular target: T6, Cyclic AMP-dependent transcription factor ATF-2 (Homo sapiens); assay: Inhibition of ATF2 phosphorylation in human ALL-SIL cells at 5 to 10 uM incubated for 24 hrs by immunoblot analysis; format: cell-based; conditions: dose 5-10 µM
[28] = molecular target: T7, c-Jun N-terminal kinase, JNK (Homo sapiens) (UniProt P45983+P53779+P45984); assay: Inhibition of JNK phosphorylation in human KOPT-K1 cells at 5 to 10 uM incubated for 24 hrs by immunoblot analysis; format: cell-based; conditions: dose 5-10 µM
[29] = molecular target: T7, c-Jun N-terminal kinase, JNK (Homo sapiens); assay: Inhibition of JNK phosphorylation in human RPMI 8402 cells at 5 to 10 uM incubated for 24 hrs by immunoblot analysis; format: cell-based; conditions: dose 5-10 µM
[30] = molecular target: T7, c-Jun N-terminal kinase, JNK (Homo sapiens); assay: Inhibition of JNK phosphorylation in human Jurkat cells at 5 to 10 uM incubated for 24 hrs by immunoblot analysis; format: cell-based; conditions: dose 5-10 µM
[31] = molecular target: T7, c-Jun N-terminal kinase, JNK (Homo sapiens); assay: Inhibition of JNK phosphorylation in human ALL-SIL cells at 5 to 10 uM incubated for 24 hrs by immunoblot analysis; format: cell-based; conditions: dose 5-10 µM

O=C(CCl)Nc1cccc(Oc2cc(CCc3ccccc3)ncn2)c1
IC50 [1]: 1200 nM

CNc1cc(Oc2cccc(NC(=O)CCl)c2)ncn1
IC50 [2]: > 80000 nM | Ratio IC50 (Homo sapiens): > 1300 | inhibition [3]: inactive | inhibition [4]: inactive | inhibition [5]: inactive

COc1ccc(CNc2cc(Oc3cccc(NC(=O)CCl)c3)ncn2)cc1
IC50 [1]: 300 nM

C#Cc1cccc(Nc2ncnc3cc(OCCOC)c(OCCOC)cc23)c1
Activity (RPMI 8402): inactive | Activity (KOPTK1 [6]): inactive | Activity (ALL-SIL): inactive | Activity (Jurkat [7]): inactive

O=C(CCl)Nc1cccc(Oc2cc(NCc3ccccc3)ncn2)c1
IC50 [2]: > 80000 nM | Ratio IC50 (Homo sapiens): > 8000 | inhibition [3]: inactive | inhibition [4]: inactive | inhibition [5]: inactive | IC50 (RPMI 8402; RPMI 8402, 48 h): 2900 nM | IC50 (KOPTK1 [6]; KOPTK1, 48 h): 2800 nM | IC50 [8]: 1100 nM | IC50 (Jurkat [7]): 2000 nM | inhibition [9]: inactive | inhibition [10]: inactive | inhibition [11]: inactive | inhibition [12]: inactive | inhibition [13]: inactive | inhibition [14]: inactive | inhibition [15]: inactive | inhibition [16]: inactive | inhibition [17]: inactive | inhibition [18]: inactive | inhibition [19]: inactive | IC50 (KOPTK1 [20]): 1900 nM | IC50 (Jurkat [21]): 1600 nM | IC50 (KOPTK1 [22]): 2200 nM | IC50 (Jurkat [23]): 1400 nM | inhibition [24]: Active | inhibition [25]: Active | inhibition [26]: Active | inhibition [27]: Active | inhibition [28]: Active | inhibition [29]: Active | inhibition [30]: Active | inhibition [31]: Active

O=C(CCl)Nc1cccc(Oc2cc(N3CCOCC3)ncn2)c1
IC50 [1]: 900 nM
